Key:
Escherichia coli [1] = test: Minimum inhibitory concentration against Escherichia coli (Vogel); assay type: functional
In short: (§1)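 Serial twofold tube dilution in tryptose phosphate broth. Each compound was prepared as a 1000 μg/mL aqueous stock and diluted in double-strength broth, then 2×10^5 cells were added. Tubes were incubated aerobically at 37 °C for 24 h. The MIC was taken as the lowest concentration with no visible growth.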

Klebsiella pneumoniae = test: Minimum inhibitory concentration against Klebsiella pneumonia 39645; assay type: functional; in short: as §1
Pseudomonas aeruginosa [2] = test: Compound is evaluated for the antimicrobial minimum inhibitory concentration against Pseudomonas aeruginosa MGH-1; assay type: functional
Streptococcus mutans [3] = test: Compound is evaluated for minimum plaque inhibitory concentration using a standard test organism, Streptococcus mutans OMZ-61; assay type: functional
In short: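 S. mutans OMZ-61 in pH 7.0 beef extract–trypticase medium with 0.5% sucrose. Sterile ceramic hydroxylapatite plates got two 1-min soaks in 0.1–0.001% compound, each followed by 1-min air-drying, then a 5-min water rinse. Plates were put in inoculated medium at 37 °C anaerobically for 24 h. The cycle was repeated for a second 24 h. Plaque was stained with 1% FD&C Red No. 3. Value is the lowest concentration completely preventing plaque.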

Staphylococcus aureus [4] = test: Compound is evaluated for the antimicrobial minimum inhibitory concentration against Staphylococcus aureus (Smith); assay type: functional; in short: as §1
Proteus mirabilis [5] = test: Compound is evaluated for the antimicrobial minimum inhibitory concentration against Proteus mirabilis MGH-1; assay type: functional; in short: as §1
Escherichia coli [6] = test: Antimicrobial minimum inhibitory concentration against Escherichia coli AB1932-1; assay type: functional; in short: as §1
Escherichia coli [7] = test: Antimicrobial minimum inhibitory concentration against Escherichia coli 100/B22; assay type: functional; in short: as §1
Proteus mirabilis [8] = test: Minimum antimicrobial inhibitory concentration against Proteus mirabilis MGH-1; assay type: functional; in short: as §1
Pseudomonas aeruginosa [9] = test: Minimum antimicrobial inhibitory concentration against Pseudomonas aeruginosa MGH-2; assay type: functional; in short: as §1
Streptococcus mutans [10] = test: Compound is evaluated for the effect of saliva upon the antiplaque activity at 0% of saliva and at 0.01 percentage of compound; - = No plaque accumulation; assay type: functional, organism-based
In short: (§2)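 Hydroxylapatite plate antiplaque assay against S. mutans run for 48 h, with two 1-min exposures to aqueous compound per 24 h. Growth medium contained 0, 5 or 50% pooled human saliva (paraffin-stimulated, centrifuged, filtered, membrane-sterilized). Plaque was stained with FD&C Red No. 3 and graded none, slight or moderate. Staining potential was scored on plates run without inoculum and graded none or slight.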

Streptococcus mutans [11] = test: Compound is evaluated for the effect of saliva upon the antiplaque activity at 0% of saliva and at 0.025 percentage of compound; - = No plaque accumulation; assay type: functional, organism-based; in short: as §2
Streptococcus mutans [12] = test: Compound is evaluated for the effect of saliva upon the antiplaque activity at 0% of saliva and at 0.05 percentage of compound; - = No plaque accumulation; assay type: functional, organism-based; in short: as §2
Streptococcus mutans [13] = test: Compound is evaluated for the effect of saliva upon the antiplaque activity at 50% of saliva and at 0.01 percentage of compound; assay type: functional, organism-based; in short: as §2
Streptococcus mutans [14] = test: Compound is evaluated for the effect of saliva upon the antiplaque activity at 50% of saliva and at 0.025 percentage of compound; - = No plaque accumulation; assay type: functional, organism-based; in short: as §2
Streptococcus mutans [15] = test: Compound is evaluated for the effect of saliva upon the antiplaque activity at 50% of saliva and at 0.05 percentage of compound; - = No plaque accumulation; assay type: functional, organism-based; in short: as §2
Streptococcus mutans [16] = test: Compound is evaluated for the effect of saliva upon the antiplaque activity at 0% of saliva and at 0.025 percentage of compound; + = Slight staining; assay type: functional, organism-based; in short: as §2
Streptococcus mutans [17] = test: Compound is evaluated for the effect of saliva upon the antiplaque activity at 0% of saliva and at 0.05 percentage of compound; + = Slight staining; assay type: functional, organism-based; in short: as §2
Streptococcus mutans [18] = test: Compound is evaluated for the effect of saliva upon the antiplaque activity at 50% of saliva and at 0.01 percentage of compound; - = No staining; assay type: functional, organism-based; in short: as §2
Streptococcus mutans [19] = test: Compound is evaluated for the effect of saliva upon the antiplaque activity at 50% of saliva and at 0.025 percentage of compound; - = No staining; assay type: functional, organism-based; in short: as §2
Streptococcus mutans [20] = test: Compound is evaluated for the effect of saliva upon the antiplaque activity at 50% of saliva and at 0.05 percentage of compound; - = No staining; assay type: functional, organism-based; in short: as §2
Streptococcus mutans [21] = test: Compound is evaluated for the inhibition of plaque-forming enzyme of Streptococcus mutans OMZ-61; assay type: functional
In short: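 S. mutans OMZ-61 was grown anaerobically at 37 °C for 24 h in glucose medium. The cell-free filtrate, adjusted to pH 5.5, served as the dextran/levan sucrase source. Reactions contained 3 μmol 14C-sucrose in citrate phosphate buffer pH 5.5 with 4% EtOH and ran 2 h at 37 °C. MeOH-insoluble polysaccharide was counted by scintillation. Compounds were tested at 50, 160 and 500 μg base/mL, with lower levels if needed, and I50 was read graphically.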

Staphylococcus aureus [22] = test: Minimum antimicrobial inhibitory concentration against Staphylococcus aureus; assay type: functional; in short: as §1
Streptococcus mutans [23] = test: Compound is evaluated for the effect of saliva upon the staining potential at 0% of saliva and at 0.01 percentage of compound; + = Slight staining; assay type: functional, organism-based; in short: as §2
Streptococcus mutans [24] = test: Minimum plaque inhibitory concentration using a standard test organism, Streptococcus mutans OMZ-61; assay type: functional, organism-based
In short: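 Ceramic hydroxylapatite plates were soaked twice for 1 min each in compound at […] (aqueous), air-dried and rinsed, then hung in sucrose beef-extract medium (pH 7.0) inoculated with late-log S. mutans OMZ-61. Incubation was anaerobic at 37 °C for 24 h, and treatment plus reinoculation were repeated for a second 24 h. Plaque was stained with 1% FD&C Red No. 3 and scored visually. The value is the lowest concentration giving no plaque while medium growth matched control.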

Streptococcus mutans [25] = test: Compound is evaluated for the growth inhibition of Streptococcus mutans OMZ-61; assay type: functional
Actinomyces viscosus = test: Compound is evaluated for minimal bactericidal concentration against plaque formation for Actinomyces viscosus; assay type: functional, organism-based
In short: (§3)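 Preformed in vitro plaques of S. mutans NCTC 10449 or A. viscosus M-100 were grown on ceramic hydroxylapatite under anaerobic conditions at 37 °C in sucrose-supplemented medium. Plaques were immersed for 30 min at 37 °C in compound at 0.3–20 mM, rinsed, and moved to broth containing bromocresol purple. Kill was judged by no acid production, no turbidity increase and no growth on plating at 48 h. Plaques were run in quadruplicate.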

Streptococcus mutans [26] = test: Compound is evaluated for minimal bactericidal concentration against plaque formation for Streptococcus mutans; assay type: functional, organism-based; in short: as §3
[27] = Compound is evaluated for stain index; assay type: functional
In short: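 Ratio of the minimum concentration staining a plaque-free ceramic hydroxylapatite plate to the minimum plaque-inhibiting concentration, both run under the same conditions. Plates got two 1-min soaks (0.1–0.001%), each followed by air-drying, then a water rinse. They were then held 24 h anaerobically at 37 °C in sucrose beef-extract medium, with or without S. mutans OMZ-61, repeated once. Staining was 1-min 1% FD&C Red No. 3, scored visually.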

Row | Structure (SMILES) | MIC (Escherichia coli [1]) [µg/mL] | MIC (Klebsiella pneumoniae) [µg/mL] | MIC (Escherichia coli [6]) [µg/mL] | MIC (Escherichia coli [7]) [µg/mL] | MIC (Proteus mirabilis [8]) [µg/mL] | MIC (Pseudomonas aeruginosa [9]) [µg/mL] | MIC (Staphylococcus aureus [22]) [µg/mL] | Concentration (Streptococcus mutans [24]) [%] | Concentration (Actinomyces viscosus) [mM] | Concentration (Streptococcus mutans [26]) [mM] | Stain index [27] | also measured
1 | Br.Br.N=c1ccn(CCCCn2ccc(=N)cc2)cc1 | 500 | > 500 |  |  |  |  |  |  |  |  |  | MIC (Pseudomonas aeruginosa [2]): > 500 µg/mL; Min plague Inhibitory (Streptococcus mutans [3]): >1%; MIC (Staphylococcus aureus [4]): 125 µg/mL; MIC (Proteus mirabilis [5]): > 500 µg/mL
2 | CCCCC(CC)CNC(=N)NC(=N)NCCCCCCNC(=N)NC(=N)NCC(CC)CCCC.Cl.Cl (stereo not drawn) [ALEXIDINE DIHYDROCHLORIDE] | 2 | 3.9 | 1 | 1 | 31.3 | 15.6 | 0.5 | 0.005 |  |  |  | Plaque accum (Streptococcus mutans [10]): No plaque accumulation; Plaque accum (Streptococcus mutans [11]): No plaque accumulation; Plaque accum (Streptococcus mutans [12]): No plaque accumulation; Plaque accum (Streptococcus mutans [13]): No plaque accumulation; Plaque accum (Streptococcus mutans [14]): No plaque accumulation; Plaque accum (Streptococcus mutans [15]): No plaque accumulation; Staining potential (Streptococcus mutans [16]): No staining; Staining potential (Streptococcus mutans [17]): No staining; Staining potential (Streptococcus mutans [18]): No staining; Staining potential (Streptococcus mutans [19]): No staining; Staining potential (Streptococcus mutans [20]): No staining; I50 (Streptococcus mutans [21]): 156 (ug of base) ml-1; Staining potential (Streptococcus mutans [23]): No staining; MIC (Streptococcus mutans [25]): 0.5 (ug of base) ml-1
3 | CCCCCCCN=c1ccn(CCCCCCCCCCCCn2ccc(=NCCCCCCC)cc2)cc1.Cl.Cl | 0.5 | 2 | 1 | 0.5 | 2 | 3.9 | 0.2 | 0.003 | 2.81 | 2.81 | 10 | 
4 | Br.Br.CCCCCCCCCN=c1ccn(CCCCCCCCCn2ccc(=NCCCCCCCCC)cc2)cc1 | 2 | 3.9 | 3.9 | 2 | 3.9 | 3.9 | 2 | 0.004 | 1.37 | 1.37 | 1 | 
5 | Br.Br.N=c1ccn(CCCCCCn2ccc(=N)cc2)cc1 | 500 | > 500 |  |  |  |  |  |  |  |  |  | MIC (Pseudomonas aeruginosa [2]): > 500 µg/mL; Min plague Inhibitory (Streptococcus mutans [3]): >1%; MIC (Staphylococcus aureus [4]): 250 µg/mL; MIC (Proteus mirabilis [5]): > 500 µg/mL
6 | CCCCCCCCN=c1ccn(CCCCCCCCn2ccc(=NCCCCCCCC)cc2)cc1.Cl.Cl | 1 | 1 | 1 | 0.5 | 3.9 | 7.8 | 0.2 | 0.005 | 0.88 | 8.8 | 10 | 
7 | Br.Br.CCCCCCCCCN=c1ccn(CCCCCCCCCCCCn2ccc(=NCCCCCCCCC)cc2)cc1 | 3.9 | 3.9 | 7.8 | 3.9 | 3.9 | 3.9 | 2 | 0.01 | 2.6 | 1.3 | 1 | 
8 | Br.Br.CCCCCCCCN=c1ccn(CCCCCCCCCCCCCCn2ccc(=NCCCCCCCC)cc2)cc1 | 7.8 | 7.8 | 3.9 | 3.9 | 3.9 | 3.9 | 1 | 0.005 | 2.6 | 1.3 | 2 | 
9 | CCCCCCCCCN=c1ccn(CCCCCCn2ccc(=NCCCCCCCCC)cc2)cc1.Cl.Cl | 2 | 3.9 | 2 | 2 | 7.8 | 15.6 | 1 | 0.01 | 7.3 | 7.3 | 1 | 
10 | Br.Br.CCCCCCCCCN=c1ccn(CCCCCCCCCCn2ccc(=NCCCCCCCCC)cc2)cc1 | 2 | 3.9 | 3.9 | 3.9 | 3.9 | 3.9 | 2 | 0.004 | 2.7 | 1.35 | 1 | 
11 | CCCCCCCN=c1ccn(CCCCCCCCCCn2ccc(=NCCCCCCC)cc2)cc1.Cl.Cl | 0.5 | 1 | 1 | 0.5 | 7.8 | 7.8 | 0.2 | 0.004 | 1.46 | 0.73 | 10 | 
12 | Br.Br.CCCCCCCCN=c1ccn(CCCCCCCCCCCCn2ccc(=NCCCCCCCC)cc2)cc1 | 2 | 1 | 2 | 2 | 2 | 2 | 0.5 | 0.005 | 1.35 | 2.7 | 10 | 

From ChEMBL document CHEMBL1122519, “Bispyridinamines: a new class of topical antimicrobial agents as inhibitors of dental plaque” (1984)
